Experimental data collected from several papers.
Compare with care: the assays were run in different laboratories.
ESR2: Estrogen receptor beta (ESR2, Homo sapiens, UniProt Q92731)
Nos2: Nitric oxide synthase, inducible (Nos2, Mus musculus, UniProt P29477)

| Structure (SMILES) | target | effect on | action | technique | concentration | endpoint | value |
| --- | --- | --- | --- | --- | --- | --- | --- |
| Nc1ncc(-c2nc(N3CCOCC3)nc(N3CCOCC3)n2)c(C(F)F)n1 | Citron Rho-interacting kinase (CIT, Homo sapiens, UniProt O14578) | binding | – | competition with immobilised ligand | 10 µM | remaining binding | 91% |
| C[C@H](C(=O)N[C@H]1COc2ccccc2[C@@H]1S(C)(=O)=O)c1ccc(F)cc1 | ESR2 | enzyme activity | inhibitor | – | 10 µM | inhibition | 3% |
| Cc1sc2c(c1C)C(c1ccc(Cl)cc1)=N[C@@H](CC(=O)OC(C)(C)C)c1nnc(C)n1-2 | Stimulator of interferon genes protein (STING1, Homo sapiens, UniProt Q86WV6, H232R) | thermal stability | – | DSF | 200 µM | ΔTm | -1.58 °C |
| C#Cc1n[nH]c2c(-c3cn([C@@H](C)c4ccccn4)c(=O)[nH]c3=O)cc(F)cc12 | Tyrosine-protein kinase JAK2 (JAK2, Homo sapiens, UniProt O60674) | enzyme activity | inhibitor | – | 0.1 µM | inhibition | -1% |
| COCc1c(-c2cc3cc(C)cc(OC)c3s2)c2c(N)ncnn2c1CN1CCNC(=O)C1 | Nos2 | enzyme activity | inhibitor | – | 10 µM | inhibition | 17% |
| CCN(CC)CCCC[C@H](NC(=O)[C@H](CC(C)C)NC(=O)[C@H](C)NC(=O)[C@H](Cc1ccccc1)NC(=O)c1ccc(C(C)(C)C)cc1)C(=O)N[C@@H](CO)C(=O)OC | Bromodomain adjacent to zinc finger domain protein 2A, bromodomain (BAZ2A, Homo sapiens, UniProt Q9UIF9) | thermal stability | – | DSF | 25 µM | ΔTm | -0.23 °C |
| c1ccc(C(NCCNC(c2ccccc2)c2ccccc2)c2ccccc2)cc1 | ESR2 | enzyme activity | inhibitor | – | 10 µM | inhibition | 14% |
| COc1ncccc1-c1cnn2ccc(N3CCN(C(=O)OC(C)C)CC3)nc12 | Dual specificity mitogen-activated protein kinase kinase 4 (MAP2K4, Homo sapiens, UniProt P45985) | binding | – | competition with immobilised ligand | 1 µM | remaining binding | 100% |
| COc1cc(Nc2ncc(F)c(Nc3ccc4c(n3)NC(=O)C(C)(C)O4)n2)cc(OC)c1OC | Serine/threonine-protein kinase LATS2 (LATS2, Homo sapiens, UniProt Q9NRM7) | binding | – | competition with immobilised ligand | 10 µM | inhibition | 100% |
| Cc1ncc(C)n2nc(/C=C/c3nc(N4CCCC4)cc(N4CCOCC4)n3)nc12 | Nos2 | enzyme activity | inhibitor | – | 10 µM | inhibition | 10% |
| Cc1nn(C)cc1-c1nc2c(N3CCN(Cc4ccc(Cl)cc4)CC3)c(Cl)cnc2[nH]1 | Phosphatidylinositol 5-phosphate 4-kinase type-2 gamma (PIP4K2C, Homo sapiens, UniProt Q8TBX8) | binding | – | competition with immobilised ligand | 1 µM | remaining binding | 80% |
